Measurements as given in ChEMBL document CHEMBL1811802, “Synthesis and significant cytostatic activity of 7-hetaryl-7-deazaadenosines” (J Med Chem, 2011).
pIC50: −log10 of the molar value. The source made the active and inactive calls. The rule behind the calls is not given here.

Experiments:
HeLa = assay: Cytotoxicity against human HeLa cells after 3 days by MTT assay; assay type: functional, cell-based; details: 72 h
CCRF-CEM [1] = assay: Inhibition of DNA synthesis in human CCRF-CEM cells assessed as BrdU incorporation at 1 to 5 times GI50 after 1 hr by FACS analysis; assay type: functional, cell-based; details: in the assay text read “at 5 times GI50 after longer incubation” for “at 1 to 5 times GI50 after 1 hr”
Procedure, shortened: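 CCRF-CEM cultured as for cell cycle (1× or 5× GIC50), pulsed with 10 μM BrdU for 30 min before harvest. Ethanol-fixed, DNA denatured in 2 M HCl, anti-BrdU then FITC secondary antibody, propidium iodide/RNase counterstain, flow cytometry at 488 nm.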

BV-173 = assay: Cytotoxicity against human BV173 cells after 3 days by MTT assay; assay type: functional, cell-based; details: BV-173, 72 h
MT4 = assay: Cytostatic activity against human MT4 cells after 5 days by SRB assay; assay type: functional; details: MT4, 120 h
MCF7 = assay: Cytotoxicity against human MCF7 cells after 3 days by MTT assay; assay type: functional, cell-based; details: MCF7, 72 h
[2] = Antitumor activity against mouse P388D1 cells xenografted in DBA/2 mouse assessed as increase of mean survival days at 75 mg/kg, ip qd administered as 2 cycles on day 1 to 3 and day 8 to 10; assay type: functional; details: route intraperitoneal
Procedure, shortened: (§1)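 P388D1 mouse leukemia cells, grown in RPMI with 10% FBS, were implanted ip at 10^5 cells per mouse on day 0 into female DBA/2 mice (18–22 g, SPF) and randomized 10 per group. Dosing was once daily ip in 50% PEG400/deionized water (pH 7.0) on days 1–3 and 8–10, with vehicle for controls. Deaths were recorded daily, and MST and %ILS were calculated.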

BJ = assay: Cytotoxicity against human BJ cells after 3 days by MTT assay; assay type: cell-based; details: 72 h
CCRF-CEM [3] = assay: Induction of apoptosis in human CCRF-CEM cells at 5 time GI50 after 4 to 8 hrs using propidium iodide staining by flow cytometry; assay type: functional, cell-based
Procedure, shortened: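 CCRF-CEM at 5 × 10^5 cells/ml in RPMI 1640/10% FCS, 37 °C, exposed to 1× or 5× GIC50; vehicle controls in parallel. Ethanol-fixed, RNase-treated, propidium iodide stained, flow cytometry; apoptosis taken as % sub-G1 particles (logarithmic mode).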

CCRF-CEM [4] = assay: Cell cycle arrest in human CCRF-CEM cells assessed as accumulation at G2/M phase at 5 time GI50 using propidium iodide staining by flow cytometry; assay type: functional, cell-based
Procedure, shortened: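 CCRF-CEM seeded at 5 × 10^5 cells/ml, grown in RPMI 1640 with 10% FCS at 37 °C with 1× or 5× GIC50 of compound; vehicle controls harvested at same times. Cells ethanol-fixed, RNase-treated, stained with propidium iodide, flow cytometry at 488 nm; cell cycle phases scored.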

A549 = assay: Cytostatic activity against human A549 cells after 5 days by SRB assay; assay type: functional; details: A549, 120 h
Procedure, shortened: (§2)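 Cells seeded per line density, overnight at 37 °C; day-zero plate TCA-fixed. 5-fold serial dilutions added, 5-day incubation; TCA fixation, 0.057% SRB in 1% acetic acid 30 min, dye dissolved in 10 mM Tris pH 10.5, A500. Growth relative to day-zero and untreated; GIC50 from sigmoidal dose–response fit; mean of two independent experiments.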

[5] = Cytotoxicity against human U87MG cells after 3 days by MTT assay; assay type: functional, cell-based, U-87MG ATCC; details: U-87 MG, 72 h
MDA-MB-231 = assay: Cytotoxicity against human MDA-MB-231 cells after 3 days by MTT assay; assay type: functional, cell-based; details: MDA-MB-231, 72 h
DU-145 [6] = assay: Metabolic stability in human DU145 cells assessed as sodium ((2R,3S,4R,5R)-5-(4-amino-7H-pyrrolo[2,3-d]pyrimidin-7-yl)-3,4-dihydroxytetrahydrofuran-2-yl)methyl hydrogentriphosphate-NTP formation per million of cells at 10 uM after 6 hrs by LC/MS/MS analysis; assay type: ADME, cell-based; details: du-145, 6 h
Procedure, shortened: (§3)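 Du145 seeded at 60% confluence in MEM/10% FBS; next day exposed to 10 μM compound for 6 or 24 h. Cells trypsinized, extracted in 70% MeOH, dried, resuspended in 1 mM ammonium phosphate pH 8.5. Nucleoside, NMP and NTP quantified by ion-pairing (dimethylhexylamine) LC/MS/MS against untreated-cell-extract standard curves; pmol per million cells.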

PC-3 = assay: Cytotoxicity against human PC3 cells after 3 days by MTT assay; assay type: functional, cell-based; details: PC-3, 72 h
[7] = Antitumor activity against mouse P388D1 cells xenografted in DBA/2 mouse assessed as increase of lifespan at 75 mg/kg, ip qd administered as 2 cycles on day 1 to 3 and day 8 to 10; assay type: functional; details: route intraperitoneal; procedure, shortened: as §1
[8] = Cytotoxicity against mouse P388D1 cells after 3 days by MTT assay; assay type: functional, cell-based; details: P388D1, 72 h
DU-145 [9] = assay: Metabolic stability in human DU145 cells assessed as nucleoside formation per million of cells at 10 uM after 6 hrs by LC/MS/MS analysis; assay type: ADME, cell-based; details: du-145, 6 h; procedure, shortened: as §3
CCRF-CEM [10] = assay: Cytotoxicity against human CCRF-CEM cells after 3 days by XTT assay; assay type: functional, cell-based; details: 72 h
Procedure, shortened: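 Suspension-grown cell lines, 3-day compound incubation; viability read by XTT metabolic assay; IC50 averaged from four independent experiments.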

SK-N-AS = assay: Cytotoxicity against human SK-N-AS cells after 3 days by MTT assay; assay type: functional, cell-based; details: 72 h
HPAC = assay: Cytotoxicity against human HPAC cells after 3 days by MTT assay; assay type: functional, cell-based; details: 72 h
[11] = Antitumor activity against mouse P388D1 cells xenografted in DBA/2 mouse assessed as increase of lifespan at 35 mg/kg, ip qd administered as 2 cycles on day 1 to 3 and day 8 to 10; details: route intraperitoneal
[12] = Cytotoxicity against human CEM-DNR-bulk cells after 3 days by MTT assay; assay type: functional, cell-based; details: 72 h
BT-549 = assay: Cytotoxicity against human BT549 cells after 3 days by MTT assay; assay type: functional, cell-based; details: BT-549, 72 h
HCT-116 = assay: Cytotoxicity against human HCT116 cells after 3 days by MTT assay; assay type: functional, cell-based; details: HCT-116, 72 h
CT26 = assay: Cytotoxicity against mouse CT26 cells after 3 days by MTT assay; assay type: functional, cell-based; details: CT26, 72 h
DU-145 [13] = assay: Metabolic stability in human DU145 cells assessed as nucleoside formation per million of cells at 10 uM after 24 hrs by LC/MS/MS analysis; assay type: ADME, cell-based; details: du-145, 24 h; procedure, shortened: as §3
DU-145 [14] = assay: Cytostatic activity against human DU145 cells after 5 days by SRB assay; assay type: functional; details: DU-145, 120 h; procedure, shortened: as §2
NCI-H23 = assay: Cytostatic activity against human NCI-H23 cells after 5 days by SRB assay; assay type: functional; details: NCI-H23, 120 h; procedure, shortened: as §2
HT-29 = assay: Cytotoxicity against human HT-29 cells after 3 days by MTT assay; assay type: functional, cell-based; details: HT-29, 72 h
C6 = assay: Cytotoxicity against rat C6 cells after 3 days by MTT assay; assay type: functional, cell-based; details: C6, 72 h
DU-145 [15] = assay: Metabolic stability in human DU145 cells assessed as sodium ((2R,3S,4R,5R)-5-(4-amino-7H-pyrrolo[2,3-d]pyrimidin-7-yl)-3,4-dihydroxytetrahydrofuran-2-yl)methyl hydrogenphosphate-NMP formation per million of cells at 10 uM after 6 hrs by LC/MS/MS analysis; assay type: ADME, cell-based; details: du-145, 6 h; procedure, shortened: as §3

With Nc1ncnc2c1c(-c1cccs1)cn2[C@@H]1O[C@H](CO)[C@@H](O)[C@H]1O as the compound, how does the pIC50 (HeLa) read?
Its pIC50 is 7.48.

And the inhibition (CCRF-CEM [1])?
The inhibition was “Active”.

What about the pIC50 (BV-173) of the same compound?
The pIC50 was 6.98.

What about the GI50 (MT4) of the same compound?
Its GI50 is 35 nM.

What about the pIC50 (MCF7) of the same compound?
Its pIC50 is 6.28.

And the MSD [2]?
The MSD was 15.1 days.

And the pIC50 (BJ)?
The pIC50 was 5.01.

What about the Activity (CCRF-CEM [3]) of the same compound?
The Activity was “Active”.

What about the Activity (CCRF-CEM [4]) of the same compound?
The Activity was “Active”.

And the GI50 (A549)?
The GI50 was 7 nM.

And the pIC50 [5]?
The pIC50 was under 5.00.

And the pIC50 (MDA-MB-231)?
The pIC50 was 7.59.

What about the Stability (DU-145 [6]) of the same compound?
The Stability was 0.53 pmol.

And the pIC50 (PC-3)?
Its pIC50 is 5.06.

What about the Activity [7] of the same compound?
Its Activity is 29%.

And the pIC50 [8]?
The pIC50 was 7.55.

And the Stability (DU-145 [9])?
Its Stability is 4.66 pmol.

What about the pIC50 (CCRF-CEM [10]) of the same compound?
Its pIC50 is 7.30.

What about the pIC50 (SK-N-AS) of the same compound?
Its pIC50 is under 5.00.

And the pIC50 (HPAC)?
Its pIC50 is 7.15.

And the Activity [11]?
Its Activity is 28%.

And the pIC50 [12]?
The pIC50 was 7.04.

And the pIC50 (BT-549)?
The pIC50 was 6.92.

What about the pIC50 (HCT-116) of the same compound?
Its pIC50 is 7.22.

And the pIC50 (CT26)?
The pIC50 was 6.91.

What about the Stability (DU-145 [13]) of the same compound?
Its Stability is 30.4 pmol.

And the GI50 (DU-145 [14])?
The GI50 was 133 nM.

And the GI50 (NCI-H23)?
The GI50 was 3.7 nM.

What about the pIC50 (HT-29) of the same compound?
Its pIC50 is 7.02.

What about the pIC50 (C6) of the same compound?
Its pIC50 is 5.34.

What about the Stability (DU-145 [15]) of the same compound?
The Stability was 5.04 pmol.
